Source: PubChem BioAssay (several laboratories)
Rows were chosen to be rich in hits. Some 2.4% of all compounds tested hit in one or more screens of this group.
MC4R barr agon – MC4R agonists recruiting beta-arrestin, primary screen, cell-based, luminescence, agonist arm of biased-ligand search; U2OS MC4R beta-arrestin complementation; percent of melanotan II response, DMSO zero; activation, % at 8.9 µM; actives 0.98% (n = 360,000);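 active = activation above a per-plate cutoff, the mean activation of sample wells on that plate plus 3 SD, cut at about 8% in these data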
H9c2 TAG inh – inhibitors of triacylglycerol accumulation, primary screen, cell-based, uHTS, fluorescence, H9c2; AID 651582, 2012; inhibition, % at 12.5 µM; actives 0.66% (n = 230,000); H9c2 cells, Nile Red lipid (TAG) fluorescence; cells loaded with 200 µM oleic acid;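 active = pattern-corrected inhibition of lipid staining of at least 50% with the nuclear-stain viability signal not falling by more than 50%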;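 note: 0% = DMSO wells and 100% = triacsin C control wells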
MC4R antagonist – MC4R antagonists of cAMP signaling, primary screen, cell-based, TR-FRET, antagonist arm of biased-ligand search. MC4R-expressing cells, MTII-stimulated cAMP, LANCE TR-FRET. inhibition, % at 6.5 µM. actives 0.48% (n = 360,000). AID 540295, 2011;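 active = inhibition above its plate's cutoff, the mean of tested wells on that plate plus 3 SD, cut at about 29% in these data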;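 note: 0% = Melanotan II alone and 100% = Melanotan II plus saturating MCL0020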
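Assay system: U2OS-MC4R stable cell line; Also added: Melanotan II; Technique: Eu-cAMP/anti-cAMP TR-FRET, emission 671 nm; Times: 30-min compound, 1-h challenge, 1-h detection, room temperature.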
NTR1 agonist – agonists of human NTR1, primary screen, imaging, U2OS cells, beta-arrestin-GFP, high content. NTR1-U2OS beta-arrestin-GFP spot imaging, agonist mode. activation, % at 20 µM. actives 0.17% (n = 330,000);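 active = activation at or above 40% of the spot to cytoplasm intensity ratio, with at least 20 cells analyzed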;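 note: 0% = DMSO without peptide and 100% = 100 nM NTR1 peptide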
Target sequence (P30989 whole entry, looked up): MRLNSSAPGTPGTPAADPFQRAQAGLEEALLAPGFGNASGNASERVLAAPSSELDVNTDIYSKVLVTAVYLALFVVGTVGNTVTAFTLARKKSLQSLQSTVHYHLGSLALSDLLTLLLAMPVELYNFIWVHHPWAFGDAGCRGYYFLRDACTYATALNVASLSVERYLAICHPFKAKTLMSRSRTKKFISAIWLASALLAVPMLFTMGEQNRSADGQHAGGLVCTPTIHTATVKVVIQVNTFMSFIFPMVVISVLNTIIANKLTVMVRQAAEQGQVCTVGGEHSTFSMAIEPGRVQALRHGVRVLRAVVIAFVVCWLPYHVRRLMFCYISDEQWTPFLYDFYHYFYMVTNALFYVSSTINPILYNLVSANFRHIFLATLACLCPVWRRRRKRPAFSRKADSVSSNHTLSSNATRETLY
aDG glyco up – activators of alpha-DG glycosylation, primary screen, uHTS, Pro5-aDG cells, AlphaScreen | activation, % at 10 µM | alpha-DG glycosylation AlphaScreen (IIH6); 0% Pro5, 100% B10-LARGE cell signal | actives 0.22% (n = 360,000) | AID 624168, 2012;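 active = activation of at least 8% versus controls, or a plate z-score of at least 8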;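 note: Pro5 are CHO cells carrying HIG-tagged alpha-DG that lacks glycosylation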
Tb MetRS inh – T. brucei MetRS inhibitors, primary screen, biochemical, luminescence; methionyl-tRNA synthetase (Trypanosoma brucei brucei); purified T. brucei MetRS, ATP depletion, Kinase-Glo luminescence; inhibition, % at 11.9 µM; actives 0.4% (n = 360,000); AID 624268, 2012;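 active = inhibition above a per-plate cutoff of the control wells' mean inhibition plus 3 SD, cut at about 5.5% in these data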;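 note: 0% = DMSO wells median and 100% = median of wells with control inhibitor compound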
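Test system – parasite MetRS enzyme · Reagent – substrates ATP, L-methionine and bulk Escherichia coli tRNA · Doses – 11.9 µM compound single dose, 0.9% DMSO · Times – 15 min enzyme-compound preincubation, 2 h reaction, 10 min detection, 25 °C · Signal – Kinase-Glo luminescence, ATP depletion format · Controls – DMSO-only wells as low control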
NTR1 ag conf – NTR1 agonists, single-dose retest, confirmation, imaging, U2OS cells, beta-arrestin-GFP, single concentration. shares compounds with NTR1 agonist. NTR1-U2OS beta-arrestin-GFP translocation imaging. activation, % at 20 µM. actives 38% (n = 480);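 active = mean activation at 20 µM of at least 40%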;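 note: 0% = DMSO without peptide and 100% = 100 nM NTR1 peptide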
U2OS cAMP counter – nonselective cAMP signaling inhibitors, parental cells, counter-screen for MC4R biased antagonist project, cell-based, TR-FRET, U2OS, forskolin, triplicate. shares compounds with MC4R antagonist. LANCE TR-FRET. inhibition, % at 6.5 µM. actives 26% (n = 1,600);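 active = mean inhibition over triplicates above the low-control well mean plus 3 SD, set per campaign, cut at about 13% in these data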;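 note: signal is single emission at 671 nm which falls as cellular cAMP rises; 0% = forskolin-stimulated wells and 100% = buffer without forskolin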
MC4R antag conf – MC4R cAMP antagonists, retest, confirmation, cell-based, TR-FRET; shares compounds with MC4R antagonist; MC4R-expressing cells, MTII-stimulated cAMP; inhibition, % at 6.5 µM; actives 27% (n = 1,600); AID 602195, 2012; in the data active = inhibition above about 29%;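 note: 0% = agonist stimulated wells alone and 100% = agonist stimulated wells plus saturating reference antagonist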
* hit, by the source's call; x = no result given.

SMILES	MC4R barr agon	H9c2 TAG inh	MC4R antagonist	NTR1 agonist	aDG glyco up	Tb MetRS inh	NTR1 ag conf	others
O=C(CCCN1C(=O)/C(=C\c2cccs2)SC1=S)Nc1ccc(C(=O)O)cc1	1	-11	-6	1	0	-1	x
O=C(CC[C@H]1O[C@@H](n2ccc(=O)[nH]c2=O)[C@H](O)[C@@H]1O)N[C@H](Cc1ccccc1)C(=O)NC1CCCCC1	x	x	x	x	1	0	x
COc1ccccc1CNC(=O)CN1C(=O)NC2(CCCCCCC2)C1=O	0	-8	-3	1	0	0	x
CC1=C(C(=O)N2CCCCCC2)CC(CC(=O)NCCN2CCOCC2)C(=O)N1Cc1ccccc1 (centres undefined)	x	x	x	x	4	0	x
O=C1/C(=C/c2cccnc2)Oc2cc(OS(=O)(=O)c3ccccc3)ccc21	1	x	10	42*	0	-1	22
COc1ccc(O)c(-c2cc(-c3cccc(Br)c3)n[nH]2)c1	6	-16	11	55*	0	0	16
O=C(Nc1ccc(S(=O)(=O)NC2=NCCCCC2)cc1)c1cccs1	-3	0	0	1	0	0	x
O=C(/C=C/c1cccc(Cl)c1)c1nc2ccccc2[nH]1	-4	15	14	42*	0	2	72*
C=C(C)COc1ccc(-c2nc(N)nc(C(F)(F)F)c2-c2ccc(OC)cc2)c(O)c1	1	x	11	41*	0	0	12
Cc1cc(N2CCN(C(=O)c3[nH]c(C(F)(F)F)nc3-c3ccccc3)CC2)c2ccccc2n1	x	x	x	x	0	0	x
CC(C)Cn1c(N)c(C(=O)CSc2cc(Cl)ccc2Cl)c(=O)n(C)c1=O	x	x	x	48*	x	x	47*
O=C(NCc1ccccc1)C1CCC(CNS(=O)(=O)c2cccs2)CC1 (centres undefined)	-1	x	6	42*	0	-1	-4
O=C(Cc1ccc(Cl)cc1)NC(=S)Nc1ccccc1N1CCOCC1	-2	x	2	45*	0	0	16
COc1cc(NC(=O)c2ccccc2)ccc1NC(=O)c1cc2ccccc2o1	8	x	14	9	0	0	x
CCN(C(=O)c1ccc2c(Cl)c3c(nc2c1)CCC3)c1ccc(C)c(C)c1	3	-5	1	45*	0	0	4
S=C(SSC(=S)N1CCOCC1)N1CCOCC1	x	x	x	x	0	0	x
CCOc1c(OC(C)=O)ccc(/C=C/c2ccc3cccc(OC)c3n2)c1[N+](=O)[O-]	5	x	10	42*	2	0	22
COc1ccc(-c2cc(NC(C)=O)c3ncc(-c4ccccc4)n3c2)cc1OC	5	11	-4	x	0	0	x
CCn1cnc2cc(NCc3ccc(OC)cc3)ccc21	0	x	-4	0	0	0	x
CC(C)(C)n1nnnc1C(c1cc2ccccc2o1)N1CCN(C(=O)OCc2ccccc2)CC1 (centres undefined)	x	x	x	x	0	-1	x
O=C(Nc1ccc(-c2noc(-c3cccs3)n2)cc1)c1cccnc1	5	0	9	47*	0	0	9
CC(C)NC(=O)Nc1nnc([C@H]2C[C@H](O)[C@@H](CO)O2)s1	-2	-7	7	x	0	0	x
O=C(CN(c1cccc(C(F)(F)F)c1)S(=O)(=O)c1ccc(Cl)c([N+](=O)[O-])c1)NCc1ccccc1	-1	x	14	43*	0	-1	0
O=C1Nc2cc(C(=O)NCCCN3CCOCC3)ccc2S/C1=C/c1cccc(Cl)c1	2	x	7	44*	2	1	4
COc1ccc(N2CCN(c3nc(NCCc4ccc(OC)c(OC)c4)nc(OC)n3)CC2)cc1	2	x	17	44*	0	0	32
SMILES	MC4R barr agon	H9c2 TAG inh	MC4R antagonist	NTR1 agonist	aDG glyco up	Tb MetRS inh	NTR1 ag conf	others
COC(=O)COc1ccc(NC(=O)Cn2nc(-c3ccccc3)c3ccccc3c2=O)cc1	0	x	29*	61*	0	0	15	U2OS cAMP counter=19*;MC4R antag conf=38*
CCOc1ccc(C(C(=O)NCC2CCCO2)N(C(=O)c2snc(C(N)=O)c2N)c2ccc(F)cc2)cc1 (centres undefined)	-2	x	15	44*	0	0	4
CCOc1ccc(/C=C(\C#N)C(=O)Nc2cccnc2)cc1	-1	x	2	0	0	1	x
COCCNC(=O)C1(C)CCCN(C(=O)c2cc(F)ccc2C)C1 (centres undefined)	-2	0	8	x	0	0	x
CC(NCC(O)COCCC12CC3CC(CC(C3)C1)C2)c1ccccc1 (centres undefined)	6	x	-1	46*	-1	-1	69*
O=S(=O)(c1ccc2c(c1)OCCO2)N1CCC(c2nc3ccccc3[nH]2)CC1	1	x	12	0	0	-1	x
CCCCNC(=O)C1C(c2ccc(OC)cc2)=Nc2ccccc2N1C(=O)c1ccc2ncccc2c1 (centres undefined)	x	x	x	x	0	0	x
CCc1noc(C)c1C(=O)NNC(=O)c1ccccc1F	-4	2	-4	0	0	-1	x
Cc1ccc(OCC(=O)N/N=C\c2cn(Cc3ccccc3)c3ccccc23)cc1C	0	x	13	41*	0	0	5
CCOC(=O)/C(=C\c1cccc(O)c1)c1nc2sc(C)c(C)c2c(=O)[nH]1	-3	x	17	43*	0	-1	51*
O=C(/C=C/c1cccc(OCc2ccccc2)c1)c1cccnc1	-1	8	10	54*	0	0	2
